Data reported in ChEMBL document CHEMBL2086245, “Micelles catalyzed chemo- and regio-selective one pot and one step synthesis of 2,3,5,6-tetrakis(alkyl and arylsulfanyl)-1,4-benzoquinones and 2,5-diaminosubstituted-1,4-benzoquinones "In-Water" and their biological evaluation as antibacterial and antifungal agents” (Eur J Med Chem, 2012).
In brackets after ≈: the same amount, converted by molar mass.

Experiments:
[1] = system: Sporothrix schenckii; test: Antifungal activity against Sporothrix schenckii after 72 hrs by broth microdilution method; format: functional
Procedure, shortened: (§1)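 NCCLS broth microdilution in MOPS-buffered RPMI 1640, 96-well plates. Inoculum 1-5 × 10^3 cells/mL, moist chamber, 35 °C. Absorbance at 492 nm read at 48 h (C. albicans, C. parapsilosis), 72 h (C. neoformans, S. schenckii, A. fumigatus) or 96 h (T. mentagrophytes). MIC defined as 90% growth inhibition versus growth control.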

[2] = system: Aspergillus fumigatus; test: Antifungal activity against Aspergillus fumigatus after 72 hrs by broth microdilution method; format: functional; procedure, shortened: as §1
[3] = system: Escherichia coli; test: Antibacterial activity against Escherichia coli ATCC 9637 after 24 hrs by broth microdilution method; format: functional; details: ATCC 9637, 24 h
Procedure, shortened: (§2)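 NCCLS broth microdilution in Mueller-Hinton broth, 96-well plates. Initial inoculum 1-5 × 10^3 cells/mL. Incubated in a moist chamber at 35 °C for 24 h, then absorbance read at 492 nm. MIC taken as the concentration giving 90% growth inhibition relative to the growth control.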

[4] = system: Staphylococcus aureus; test: Antibacterial activity against Staphylococcus aureus ATCC 25923 after 24 hrs by broth microdilution method; format: functional; details: ATCC 25923, 24 h; procedure, shortened: as §2
[5] = system: Candida albicans; test: Antifungal activity against Candida albicans after 48 hrs by broth microdilution method; format: functional; procedure, shortened: as §1
[6] = system: Klebsiella pneumoniae; test: Antibacterial activity against Klebsiella pneumoniae ATCC 27736 after 24 hrs by broth microdilution method; format: functional; details: ATCC 27736, 24 h; procedure, shortened: as §2
[7] = system: Trichophyton mentagrophytes; test: Antifungal activity against Trichophyton mentagrophytes after 96 hrs by broth microdilution method; format: functional; procedure, shortened: as §1
[8] = system: Cryptococcus neoformans; test: Antifungal activity against Cryptococcus neoformans after 72 hrs by broth microdilution method; format: functional; procedure, shortened: as §1
[9] = system: Candida parapsilosis; test: Antifungal activity against Candida parapsilosis ATCC 22019 after 48 hrs by broth microdilution method; format: functional; details: Lodderomyces parapsilosis, ATCC 22019, 48 h; procedure, shortened: as §1
[10] = system: Pseudomonas aeruginosa; test: Antibacterial activity against Pseudomonas aeruginosa ATCC BAA-427 after 24 hrs by broth microdilution method; format: functional; details: ATCC BAA-427, 24 h; procedure, shortened: as §2
[11] = system: L929; test: Cytotoxicity against mouse L929 cells assessed as morphological changes at 0.39 to 1.56 ug/ml using Giemsa staining by phase contrast microscopy analysis; format: cell-based
Procedure, shortened: (§3)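 L929 fibroblasts in serum-free RPMI exposed to compound for 24 h. Wells fixed, Giemsa-stained 30 min at 37 °C, washed with PBS, air-dried. Morphology inspected by phase contrast microscopy against untreated control wells.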

[12] = system: L929; test: Cytotoxicity against mouse L929 cells assessed as morphological changes at 6.25 to 50 ug/ml using Giemsa staining by phase contrast microscopy analysis; format: cell-based; procedure, shortened: as §3
[13] = Cytotoxicity against mouse L929 cells assessed as cell viability at 6.25 to 50 ug/ml after 24 hrs by MTT assay; format: cell-based; details: read-out: Activity

| SMILES | MIC [1] [µg/mL] | MIC [2] [µg/mL] | MIC [3] [µg/mL] | MIC [4] [µg/mL] | MIC [5] [µg/mL] | MIC [6] [µg/mL] | MIC [7] [µg/mL] | MIC [8] [µg/mL] | MIC [9] [µg/mL] | MIC [10] [µg/mL] | Activity [11] | Activity [12] | viability at 24 h [13] [%] |
| --- | --- | --- | --- | --- | --- | --- | --- | --- | --- | --- | --- | --- | --- |
| O=C1C(Cl)=C(Sc2cccc3ccccc23)C(=O)C(Cl)=C1Sc1cccc2ccccc12 | 50 (≈ 101 µM) | > 50 | > 50 | 25 (≈ 50.7 µM) | 25 (≈ 50.7 µM) | > 50 | 50 (≈ 101 µM) | 25 (≈ 50.7 µM) | 12.5 (≈ 25.3 µM) | > 50 |  |  |  |
| O=C1C(Sc2ccccc2)=C(Sc2ccccc2)C(=O)C(Sc2ccccc2)=C1Sc1ccccc1 | 1.56 (≈ 2.88 µM) | 50 (≈ 92.5 µM) | > 50 | > 50 | 12.5 (≈ 23.1 µM) | > 50 | 0.78 (≈ 1.44 µM) | 12.5 (≈ 23.1 µM) | 6.25 (≈ 11.6 µM) | > 50 |  |  |  |
| O=C1C(Cl)=C(Sc2ccccc2)C(=O)C(Sc2ccccc2)=C1Sc1ccccc1 | 50 (≈ 107 µM) | > 50 | > 50 | 50 (≈ 107 µM) | 25 (≈ 53.5 µM) | > 50 | 50 (≈ 107 µM) | 25 (≈ 53.5 µM) | 25 (≈ 53.5 µM) | > 50 |  |  |  |
| O=C1C=C(Sc2ccccc2)C(=O)C=C1Sc1ccccc1 | 50 (≈ 154 µM) | > 50 | > 50 | > 50 | 25 (≈ 77.1 µM) | > 50 | 50 (≈ 154 µM) | 25 (≈ 77.1 µM) | 50 (≈ 154 µM) | > 50 |  |  |  |
| O=C1C(Cl)=C(N2CCOCC2)C(=O)C(Cl)=C1N1CCOCC1 | 12.5 (≈ 36 µM) | > 50 | > 50 | 25 (≈ 72 µM) | 12.5 (≈ 36 µM) | > 50 | 6.25 (≈ 18 µM) | 12.5 (≈ 36 µM) | 12.5 (≈ 36 µM) | > 50 |  |  |  |
| O=C1C(Cl)=C(Sc2ccccc2)C(=O)C(Cl)=C1Sc1ccccc1 | 50 (≈ 127 µM) | > 50 | > 50 | 50 (≈ 127 µM) | 25 (≈ 63.6 µM) | > 50 | 50 (≈ 127 µM) | 25 (≈ 63.6 µM) | 25 (≈ 63.6 µM) | > 50 |  |  |  |
| OC(Cn1cncn1)(Cn1cncn1)c1ccc(F)cc1F [FLUCONAZOLE] | 4 (≈ 13.1 µM) | > 32 |  |  | 1 (≈ 3.27 µM) |  | 16 (≈ 52.2 µM) | 2 (≈ 6.53 µM) | 0.5 (≈ 1.63 µM) |  |  |  |  |
| CC1(C)S[C@@H]2[C@H](NC(=O)[C@H](N)c3ccccc3)C(=O)N2[C@H]1C(=O)O [AMPICILLIN] |  |  | 12.5 (≈ 35.8 µM) | 12.5 (≈ 35.8 µM) |  | > 50 |  |  |  | > 50 |  |  |  |
| O=C1C(O)=C(Sc2ccccc2)C(=O)C(Sc2ccccc2)=C1Sc1ccccc1 | 50 (≈ 111 µM) | > 50 | > 50 | > 50 | 12.5 (≈ 27.9 µM) | > 50 | 50 (≈ 111 µM) | 12.5 (≈ 27.9 µM) | 12.5 (≈ 27.9 µM) | > 50 |  |  |  |
| O=C1C(Cl)=C(N2CCCCC2)C(=O)C(Cl)=C1N1CCCCC1 | 25 (≈ 72.8 µM) | > 50 | > 50 | > 50 | 25 (≈ 72.8 µM) | > 50 | 12.5 (≈ 36.4 µM) | 25 (≈ 72.8 µM) | 25 (≈ 72.8 µM) | > 50 |  |  |  |
| CN1CCN(C2=C(Cl)C(=O)C(N3CCN(C)CC3)=C(Cl)C2=O)CC1 | 1.56 (≈ 4.18 µM) | 12.5 (≈ 33.5 µM) | 6.25 (≈ 16.7 µM) | 6.25 (≈ 16.7 µM) | 6.25 (≈ 16.7 µM) | 6.25 (≈ 16.7 µM) | 0.78 (≈ 2.09 µM) | 1.56 (≈ 4.18 µM) | 6.25 (≈ 16.7 µM) | > 50 | Non-toxic | Toxic | > 90 |
